Laboratory results reported in ChEMBL document CHEMBL1142105, “Bioactive metabolites from the Caribbean sponge Aka coralliphagum” (J Nat Prod, 2007).
Converted amounts (≈) assume the structure as drawn.

Tests used:
Saccharomyces cerevisiae = assay: Antimicrobial activity against Saccharomyces cerevisiae at 20 ug by agar diffusion test; format: functional; details: read-out: IZ
Method in brief: (§1)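 Yeasts from the HZI collection were seeded into agar medium at a final OD of 0.1. Paper disks (6 mm) carried 20 µg of compound, applied as 20 µL of 1 mg/mL in MeOH. Plates were kept at 30 °C, and inhibition zone diameters (mm) were measured at days 1 and 2.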

[1] = test system: Globisporangium debaryanum; assay: Antimicrobial activity against Pythium debaryanum at 20 ug by agar diffusion test; format: functional; details: read-out: IZ
Method in brief: (§2)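 Fungal spores were rinsed from well-grown Petri dishes with 10 mL sterile water, and 1 mL of the suspension was mixed into 100 mL molten agar. Disks (6 mm) with 20 µg compound (20 µL, 1 mg/mL in methanol) were placed on the agar. Plates were incubated at 30 °C, and zone diameter (mm) was scored after 1 and 2 days.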

Mycolicibacterium phlei = assay: Antimicrobial activity against Mycobacterium phlei at 20 ug by agar diffusion test; format: functional; details: read-out: IZ
Method in brief: (§3)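 Agar diffusion on 6 mm paper disks loaded with 20 µL of a 1 mg/mL methanol solution (20 µg). Bacteria from the HZI collection were grown on standard media and seeded into agar medium at a final OD of 0.01. Plates were incubated at 30 °C, and inhibition zone diameter (mm) was read after 1 and 2 days.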

Aspergillus fumigatus = assay: Antimicrobial activity against Aspergillus fumigatus at 20 ug by agar diffusion test; format: functional; details: read-out: IZ; method in brief: as §2
[2] = DPPH radical scavenging activity at 40 umol/L relative to control; format: functional
Method in brief: (§4)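 Samples in EtOH (1000 µL at 200 or 40 µM) were mixed with 250 µL of 1 mM DPPH stock and 750 µL EtOH, then held at RT in the dark for 30 min. Absorbance was read at 517 nm. Scavenging % = 100 − (A sample × 100/A control).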

Candida albicans = assay: Antimicrobial activity against Candida albicans at 20 ug by agar diffusion test; format: functional; details: read-out: IZ; method in brief: as §1
Escherichia coli = assay: Antimicrobial activity against Escherichia coli tolC at 20 ug by agar diffusion test; format: functional; details: read-out: IZ; method in brief: as §3
Staphylococcus aureus = assay: Antimicrobial activity against Staphylococcus aureus at 20 ug by agar diffusion test; format: functional; details: read-out: IZ; method in brief: as §3
Klebsiella pneumoniae = assay: Antimicrobial activity against Klebsiella pneumoniae at 20 ug by agar diffusion test; format: functional; details: read-out: IZ; method in brief: as §3
L929 = assay: Cytotoxicity against mouse L929 cells by MTT assay; format: cell-based
Method in brief: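 L929 mouse fibroblasts (DSMZ) were grown in high-glucose DME with 10% fetal calf serum at 37 °C and 10% CO2. Cell suspension (120 µL at 50 000/mL) was added to 60 µL of serial compound dilutions in microtiter plates. Growth was determined by MTT after 5 days, with concentrations expressed in µg/mL.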

Pseudomonas aeruginosa = assay: Antimicrobial activity against Pseudomonas aeruginosa at 20 ug by agar diffusion test; format: functional; details: read-out: IZ; method in brief: as §3
Botrytis cinerea = assay: Antimicrobial activity against Botrytis cinerea at 20 ug by agar diffusion test; format: functional; details: read-out: IZ; method in brief: as §2
Micrococcus luteus = assay: Antimicrobial activity against Micrococcus luteus at 20 ug by agar diffusion test; format: functional; details: read-out: IZ; method in brief: as §3
[3] = DPPH radical scavenging activity at 200 umol/L relative to control; format: functional; method in brief: as §4
Wickerhamomyces anomalus = assay: Antimicrobial activity against Hansenula anomala at 20 ug by agar diffusion test; format: functional; details: read-out: IZ; method in brief: as §1

Row | SMILES | zone of inhibition at 20 µg/disc (Saccharomyces cerevisiae) | zone of inhibition at 20 µg/disc [1] | zone of inhibition at 20 µg/disc (Mycolicibacterium phlei) | zone of inhibition at 20 µg/disc (Aspergillus fumigatus) | Activity [2] | zone of inhibition at 20 µg/disc (Candida albicans) | zone of inhibition at 20 µg/disc (Escherichia coli) | zone of inhibition at 20 µg/disc (Staphylococcus aureus) | zone of inhibition at 20 µg/disc (Klebsiella pneumoniae) | IC50 (L929) | zone of inhibition at 20 µg/disc (Pseudomonas aeruginosa) | zone of inhibition at 20 µg/disc (Botrytis cinerea) | zone of inhibition at 20 µg/disc (Micrococcus luteus) | Activity [3] | Activity (L929) | zone of inhibition at 20 µg/disc (Wickerhamomyces anomalus)
1 | C[C@H]1CCC2C(C)(C)CCC[C@]2(C)/C1=C/c1cc(O)c(O)c(C=O)c1OS(=O)(=O)O (some centres undefined) [SIPHONODICTYAL B2] | 0 mm | 0 mm | 0 mm | 0 mm | 25.3% | 0 mm | 0 mm | 13 mm | 0 mm | 6 µg/mL (≈ 13.7 µM) | 0 mm | 15 mm | 0 mm | 88.8% | – | –
2 | C[C@H]1CCC2C(C)(C)CCC[C@]2(C)/C1=C/c1cc(O)c(O)c(C=O)c1O (some centres undefined) [SIPHONODICTYAL B] | 0 mm | – | – | 15 mm | – | – | 9 mm | 12 mm | – | – | – | – | – | – | 0.2 µg/mL | –
3 | O=C1O[C@H]([C@@H](O)CO)C(O)=C1O | – | – | – | – | 27% | – | – | – | – | – | – | – | – | 95.3% | – | –
4 | C=C1CCCC2[C@](C)(Cc3cc(CO)cc(O)c3OS(=O)(=O)O)[C@@H](C)CC[C@]12C (some centres undefined) [SIPHONODICTYOL G] | 0 mm | 0 mm | 0 mm | 0 mm | 2.6% | 0 mm | 0 mm | 0 mm | 0 mm | – | 0 mm | 15 mm | 0 mm | 39.8% | > 40 µg/mL | 0 mm
5 | C[C@H]1CCC2C(C)(C)CCC[C@]2(C)/C1=C/c1cc(OS(=O)(=O)O)c(O)c(C=O)c1OS(=O)(=O)O (some centres undefined) [SIPHONODICTYAL B3] | 0 mm | 0 mm | 0 mm | 0 mm | – | 0 mm | 0 mm | 0 mm | 0 mm | – | 0 mm | 0 mm | 0 mm | – | > 40 µg/mL | 0 mm
6 | C[C@H]1CCC2C(C)(C)CCC[C@]2(C)/C1=C/c1cc(O)c(O)c(/C=N/CCS(=O)(=O)O)c1OS(=O)(=O)O (some centres undefined) [SIPHONODICTYAL B1] | 0 mm | 0 mm | 0 mm | 0 mm | 23.5% | 0 mm | 0 mm | 12 mm | 0 mm | – | 0 mm | 13 mm | 0 mm | 80.8% | 10 µg/mL | 0 mm
7 | C=C1CCCC2[C@](C)(Cc3cc(C=O)cc(O)c3OS(=O)(=O)O)[C@@H](C)CC[C@]12C (some centres undefined) [SIPHONODICTYAL G] | 0 mm | 0 mm | 0 mm | 0 mm | 5.9% | 0 mm | 0 mm | 0 mm | 0 mm | – | 0 mm | 0 mm | 0 mm | 32.2% | 10 µg/mL | 0 mm
